The results in this text go back to ChEMBL document CHEMBL3046618, “Syntheses and biological activities of pyranyl-substituted cinnamates” (Biosci Biotechnol Biochem, 2001).

In one data set the test system is Rhizoctonia solani. Nature of the data set: Antifungal activity against Rhizoctonia solani assessed as fungal growth inhibition at 100 ppm relative to untreated control. It counts as functional. The note with it: read-out: GI. The essentials:
(§1)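 Fungus precultured on potato dextrose agar (1.5% agar) for four days at 27°C before testing. Compounds tested at 100 ppm in triplicate. Growth inhibition (%) relative to untreated control.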
For the molecule `Cc1cc(OC(=O)/C=C/c2ccc(F)cc2)cc(=O)o1`, the inhibition of growth at 100 ppm came to 70%.
Still for that read-out and setting: to `Cc1cc(OC(=O)/C=C/c2ccc(Cl)cc2)cc(=O)o1` belongs greater than 60%; to `Cc1cc(OC(=O)/C=C/c2ccccc2F)cc(=O)o1`, 60%.
In the case of `Cc1cc(OC(=O)/C=C/c2cccc(F)c2)cc(=O)o1`, the inhibition of growth at 100 ppm is greater than 60%.
On the same count and under the same terms, as for `Cc1cc(OC(=O)/C=C/c2ccc(C(C)C)cc2)cc(=O)o1`, the figure is 80%; as for `Cc1cc(OC(=O)/C=C/c2ccccc2Cl)cc(=O)o1`, 60%; as for `Cc1cc(OC(=O)/C=C/c2cccc(Cl)c2)cc(=O)o1`, 60%.
Same read-out and setting: to `Cc1cccc(/C=C/C(=O)Oc2cc(C)oc(=O)c2)c1` belongs 70%; to `Cc1ccc(/C=C/C(=O)Oc2cc(C)oc(=O)c2)cc1`, 70%; to `Cc1cc(OC(=O)/C=C/c2ccccc2)cc(=O)o1`, greater than 60%.
Same read-out and setting: as for `Cc1cc(OC(=O)/C=C/c2ccccc2C)cc(=O)o1`, the figure is 70%; as for `O=C(/C=C/c1ccccc1F)Oc1cc(CCc2ccccc2)oc(=O)c1`, 10%.
As to `O=C(/C=C/c1cccc(F)c1)Oc1cc(CCc2ccccc2)oc(=O)c1`, the inhibition of growth at 100 ppm turned out to be 40%.
`O=C(/C=C/c1ccc(F)cc1)Oc1cc(CCc2ccccc2)oc(=O)c1`: the inhibition of growth at 100 ppm was determined as 10%.
The same measure, in the same setting: to `O=C(/C=C/c1ccc(Cl)cc1)Oc1cc(CCc2ccccc2)oc(=O)c1` belongs 10%.
Still for that read-out and setting: as for `O=C(/C=C/c1cccc(Cl)c1)Oc1cc(CCc2ccccc2)oc(=O)c1`, the figure is 40%; as for `O=C(/C=C/c1ccccc1Cl)Oc1cc(CCc2ccccc2)oc(=O)c1`, 40%.
In the case of `Cc1cccc(/C=C/C(=O)Oc2cc(CCc3ccccc3)oc(=O)c2)c1`, the inhibition of growth at 100 ppm worked out at 50%.
Same read-out and setting: as for `Cc1ccc(/C=C/C(=O)Oc2cc(CCc3ccccc3)oc(=O)c2)cc1`, the figure is 50%.
Still for that read-out and setting: as for `CC(C)c1ccc(/C=C/C(=O)Oc2cc(CCc3ccccc3)oc(=O)c2)cc1`, the figure is 40%; as for `O=C(/C=C/c1ccccc1)Oc1cc(CCc2ccccc2)oc(=O)c1`, 20%.
The same measure, in the same setting: as for `Cc1ccccc1/C=C/C(=O)Oc1cc(CCc2ccccc2)oc(=O)c1`, the figure is 50%; as for `Cc1cc(O)cc(=O)o1` [4-HYDROXY-6-METHYLPYRAN-2-ONE], no more than 10%.
In the case of `COc1cc(CCc2ccccc2)oc(=O)c1` [DIHYDRO-5,6-DEHYDROKAWAIN], the inhibition of growth at 100 ppm came to 50%.

Another data set deals with [Sclerotium] delphinii. The data set can be described thus: Antifungal activity against Sclerotium delphinii assessed as fungal growth inhibition at 100 ppm relative to untreated control. In kind it is functional. Particulars: Agroathelia delphinii; read-out: GI. The essentials: as §1
Take `Cc1cc(OC(=O)/C=C/c2ccc(F)cc2)cc(=O)o1`: the inhibition of growth at 100 ppm was 30%.
Still for that read-out and setting: as for `Cc1cc(OC(=O)/C=C/c2ccc(Cl)cc2)cc(=O)o1`, the figure is 30%.
The same measure, in the same setting: to `Cc1cc(OC(=O)/C=C/c2ccccc2F)cc(=O)o1` belongs greater than 40%; to `Cc1cc(OC(=O)/C=C/c2cccc(F)c2)cc(=O)o1`, 30%.
The same measure, in the same setting: to `Cc1cc(OC(=O)/C=C/c2ccc(C(C)C)cc2)cc(=O)o1` belongs no more than 50%; to `Cc1cc(OC(=O)/C=C/c2ccccc2Cl)cc(=O)o1`, 20%.
In the case of `Cc1cc(OC(=O)/C=C/c2cccc(Cl)c2)cc(=O)o1`, the inhibition of growth at 100 ppm is 40%.
Same read-out and setting: as for `Cc1cccc(/C=C/C(=O)Oc2cc(C)oc(=O)c2)c1`, the figure is 40%.
Regarding `Cc1ccc(/C=C/C(=O)Oc2cc(C)oc(=O)c2)cc1`, the inhibition of growth at 100 ppm came out at 10%.
On the same count and under the same terms, to `Cc1cc(OC(=O)/C=C/c2ccccc2)cc(=O)o1` belongs 20%.
Same read-out and setting: as for `Cc1cc(OC(=O)/C=C/c2ccccc2C)cc(=O)o1`, the figure is 20%; as for `O=C(/C=C/c1ccccc1F)Oc1cc(CCc2ccccc2)oc(=O)c1`, 10%; as for `O=C(/C=C/c1cccc(F)c1)Oc1cc(CCc2ccccc2)oc(=O)c1`, greater than 30%.
Turning to `O=C(/C=C/c1ccc(F)cc1)Oc1cc(CCc2ccccc2)oc(=O)c1`, the inhibition of growth at 100 ppm came out at 10%.
Same read-out and setting: as for `O=C(/C=C/c1ccc(Cl)cc1)Oc1cc(CCc2ccccc2)oc(=O)c1`, the figure is greater than 30%; as for `O=C(/C=C/c1cccc(Cl)c1)Oc1cc(CCc2ccccc2)oc(=O)c1`, 10%.
`O=C(/C=C/c1ccccc1Cl)Oc1cc(CCc2ccccc2)oc(=O)c1`: the inhibition of growth at 100 ppm is greater than 30%.
Still for that read-out and setting: as for `Cc1cccc(/C=C/C(=O)Oc2cc(CCc3ccccc3)oc(=O)c2)c1`, the figure is 30%.
Same read-out and setting: as for `Cc1ccc(/C=C/C(=O)Oc2cc(CCc3ccccc3)oc(=O)c2)cc1`, the figure is no more than 10%.
Still for that read-out and setting: as for `CC(C)c1ccc(/C=C/C(=O)Oc2cc(CCc3ccccc3)oc(=O)c2)cc1`, the figure is greater than 30%; as for `O=C(/C=C/c1ccccc1)Oc1cc(CCc2ccccc2)oc(=O)c1`, 30%.
For the molecule `Cc1ccccc1/C=C/C(=O)Oc1cc(CCc2ccccc2)oc(=O)c1`, the inhibition of growth at 100 ppm worked out at 40%.
On the same count and under the same terms, to `Cc1cc(O)cc(=O)o1` [4-HYDROXY-6-METHYLPYRAN-2-ONE] belongs 20%.
`COc1cc(CCc2ccccc2)oc(=O)c1` [DIHYDRO-5,6-DEHYDROKAWAIN]: the inhibition of growth at 100 ppm was 50%.

A further data set concerns Brassica rapa. Nature of the data set: Toxicity against Brassica rapa assessed as plant growth inhibition at 100 ppm relative to untreated control. It counts as organism-based. Particulars: in vivo. The essentials: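 Seedlings held three days at 27°C in darkness, then radicle and hypocotyl lengths measured. Growth inhibition (%) calculated for each organ against control. Each experiment run three times.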
As for `Cc1cc(OC(=O)/C=C/c2ccc(F)cc2)cc(=O)o1`, the “growth inhibition (GI)” value is greater than 50%.
Same read-out and setting: as for `Cc1cc(OC(=O)/C=C/c2ccc(Cl)cc2)cc(=O)o1`, the figure is greater than 60%.
For `Cc1cc(OC(=O)/C=C/c2ccccc2F)cc(=O)o1`, the “growth inhibition (GI)” value is on record as 30%.
Still for that read-out and setting: as for `Cc1cc(OC(=O)/C=C/c2cccc(F)c2)cc(=O)o1`, the figure is greater than 50%; as for `Cc1cc(OC(=O)/C=C/c2ccc(C(C)C)cc2)cc(=O)o1`, 20%.
Same read-out and setting: as for `Cc1cc(OC(=O)/C=C/c2ccccc2Cl)cc(=O)o1`, the figure is 20%; as for `Cc1cc(OC(=O)/C=C/c2cccc(Cl)c2)cc(=O)o1`, “<= 70%”.
On the same count and under the same terms, as for `Cc1cccc(/C=C/C(=O)Oc2cc(C)oc(=O)c2)c1`, the figure is 40%; as for `Cc1ccc(/C=C/C(=O)Oc2cc(C)oc(=O)c2)cc1`, 30%; as for `Cc1cc(OC(=O)/C=C/c2ccccc2)cc(=O)o1`, 30%.
As for `Cc1cc(OC(=O)/C=C/c2ccccc2C)cc(=O)o1`, the “growth inhibition (GI)” value is reported as 80%.
Consider `O=C(/C=C/c1ccccc1F)Oc1cc(CCc2ccccc2)oc(=O)c1`, for which the “growth inhibition (GI)” value was 40%.
The same measure, in the same setting: as for `O=C(/C=C/c1cccc(F)c1)Oc1cc(CCc2ccccc2)oc(=O)c1`, the figure is 30%; as for `O=C(/C=C/c1ccc(F)cc1)Oc1cc(CCc2ccccc2)oc(=O)c1`, 40%.
With `O=C(/C=C/c1ccc(Cl)cc1)Oc1cc(CCc2ccccc2)oc(=O)c1`, the “growth inhibition (GI)” value was determined as 20%.
As to `O=C(/C=C/c1cccc(Cl)c1)Oc1cc(CCc2ccccc2)oc(=O)c1`, the “growth inhibition (GI)” value came out at 50%.
Still for that read-out and setting: as for `O=C(/C=C/c1ccccc1Cl)Oc1cc(CCc2ccccc2)oc(=O)c1`, the figure is 30%; as for `Cc1cccc(/C=C/C(=O)Oc2cc(CCc3ccccc3)oc(=O)c2)c1`, 40%.
Still for that read-out and setting: to `Cc1ccc(/C=C/C(=O)Oc2cc(CCc3ccccc3)oc(=O)c2)cc1` belongs 30%; to `CC(C)c1ccc(/C=C/C(=O)Oc2cc(CCc3ccccc3)oc(=O)c2)cc1`, 10%; to `O=C(/C=C/c1ccccc1)Oc1cc(CCc2ccccc2)oc(=O)c1`, 30%.
On the same count and under the same terms, as for `Cc1ccccc1/C=C/C(=O)Oc1cc(CCc2ccccc2)oc(=O)c1`, the figure is greater than 60%; as for `COc1cc(CCc2ccccc2)oc(=O)c1` [DIHYDRO-5,6-DEHYDROKAWAIN], 0%.
